# Source: publication PMC4505548 (Organic & biomolecular chemistry, 2008)
# Molecular target: Neisseria meningitidis CSS (NmCSS), CMP-sialic acid synthetase (Neisseria meningitidis, UniProt P0A0Z8)
# Experiment: capillary electrophoresis UV assay of CMP-Neu5Ac formation
# Format: biochemical
# Conditions: 1000 µM; 1 mM CTP, 1 mM Neu5Ac, 20 mM MgCl2, Tris-HCl pH 8.5, 37 °C, 15 min
# How it was run: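 Purified recombinant NmCSS (1.25 ng) in 200 mM Tris-HCl pH 8.5 with CTP, Neu5Ac and MgCl2, reacted with test compound at 1 mM for 15 min at 37 °C. Stopped with 10% SDS on ice (final 1% SDS). CMP-Neu5Ac measured by capillary electrophoresis with UV detection. Percent conversion calculated from a UV response standard curve of CTP and CMP-Neu5Ac.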
# Neisseria meningitidis CSS (NmCSS), CMP-sialic acid synthetase, sequence (P0A0Z8 whole entry): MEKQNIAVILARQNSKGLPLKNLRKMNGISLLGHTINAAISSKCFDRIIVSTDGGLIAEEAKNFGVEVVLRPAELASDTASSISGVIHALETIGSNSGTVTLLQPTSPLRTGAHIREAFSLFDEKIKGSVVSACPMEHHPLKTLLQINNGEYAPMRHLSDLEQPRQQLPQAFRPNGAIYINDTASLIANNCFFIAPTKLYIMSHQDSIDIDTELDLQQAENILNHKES
row,Substance,% Inhibition
1,Saturated sulfo-CDP [compound 12],55 ± 4%
2,Saturated sulfo-UDP [compound 22],35 ± 2%
3,Sulfo-CDP [compound 5],47 ± 2%
4,Sulfo-CTP [compound 4],39 ± 2%
5,Sulfo-UTP [compound 19],33 ± 5%
